Test results published in publication PMC4467585 (Journal of Thoracic Oncology, 2015).
Where two headings read alike, the source gives them in different places.

Assays:
ALK [1] = conditions: more potent; cited from earlier work
[2] = Phase I study: single- and multiple-dose plasma pharmacokinetics; assay type: in vivo, human
InsR = conditions: enzyme panel; cited from earlier work
c-MET = conditions: unlike crizotinib; cited from earlier work
ALK [3] = conditions: enzyme-based assays; cited from earlier work
[4] = ASCEND-1; cited from earlier work
ALK [5] = conditions: cellular level; cited from earlier work
IGF-1R = conditions: enzyme panel; cited from earlier work
ALK-rearranged tumors = assay: Phase I study: tumor response, all patients incl. IMT; assay type: in vivo, human; conditions: 11 of 20, 300 to 750 mg
How it was run: (§1)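 Investigators assessed response by RECIST v1.1 using CT or MRI at baseline, then day 1 of every odd cycle (−3 to +14 days), excluding cycle 1 day 1. NSCLC patients also had brain MRI or head CT. Oral test compound was given once daily in 21-day cycles. Expansion patients were pooled with escalation patients at the same dose. ORR was reported with exact Clopper–Pearson 95% CI; data cutoff July 4, 2014.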

ALK-rearranged NSCLC [6] = conditions: ASCEND-1, cited from earlier work; for PFS: 750 mg once daily
[7] = ASCEND-1, cited from earlier work
STK22D = conditions: enzyme panel; cited from earlier work
ALK-rearranged NSCLC [8] = assay type: in vivo, human; conditions: for Duration of response to ceritinib: previously treated with alectinib
How it was run: as §1

[9] = Phase I study: DLTs, MTD and adverse events; assay type: in vivo, human; conditions: for Dose-limiting toxicity: one patient
How it was run: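 Adult Japanese patients with ALK-rearranged advanced tumors, progressed on standard therapy. Oral test compound: single dose in a 3-day PK run-in, then once daily in continuous 21-day cycles, 300–750 mg. Cohorts of 3–6 escalated by Bayesian logistic regression model with overdose control (<25% posterior DLT probability in ≥33–≤100% interval). DLTs assessed over cycle 1 including run-in; AEs graded CTCAE v4.03; data cutoff July 4, 2014.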

[10] = tested on: EML4-ALK xenograft models of NSCLC; conditions: including those exhibiting crizotinib resistance; cited from earlier work
[11] = tested on: alectinib-resistant tumor; conditions: patient who had progressed on alectinib; cited from earlier work
[12] = cited from earlier work
[13] = PK run-in, ln(parameter) = exponent × ln(dose) + constant, 300 to 750 mg

Cc1cc(Nc2ncc(Cl)c(Nc3ccccc3S(=O)(=O)C(C)C)n2)c(OC(C)C)cc1C1CCNCC1 [Ceritinib, 5-chloro-N2-(2-isopropoxy-5-methyl-4-(piperidin-4-yl)phenyl)-N4-(2-(isopropylsulfonyl)phenyl)pyrimidine-2,4-diamine]
Potency compared with crizotinib in inhibiting ALK (ALK [1]): 20 fold | Exponent of power model, AUC0–24 versus dose [2, 13]: 1.04 | Exponent of power model, Cmax versus dose [2, 13]: 0.909 | half-life ([2]; human, plasma, oral): 22 to 33 h | Tmax ([2]; human, plasma, oral, Median Tmax, across the tested doses and profile days): 2 to 7 h | Exposure numerically higher compared with Asian patients in ASCEND-1 ([2]; n = 3): < 30% | Time at which plasma concentration reached steady state ([2]; once-daily dosing, trough concentration versus time profiles, cycle 1): […] | IC50 (InsR): 7 nM | Inhibition of the kinase activity of c-MET (c-MET): did not inhibit | IC50 (ALK [3]): […] | Increase in exposure in Asian patients compared with non-Asian patients [4]: < 30% | IC50 (ALK [5]): […] | IC50 (IGF-1R): 8 nM | Overall response rate (ALK-rearranged tumors): 55% | PFS (ALK-rearranged NSCLC [6]; ALK inhibitor naive (n = 83)): 18.4 months | PFS (ALK-rearranged NSCLC [6]; previously treated with crizotinib (n = 163)): 6.9 months | ORR (ALK-rearranged NSCLC [6]; ALK inhibitor naive): 72.3% | ORR (ALK-rearranged NSCLC [6]; all patients (n = 246)): 61.8% | ORR (ALK-rearranged NSCLC [6]; previously treated with crizotinib): 56.4% | Incidence of drug-related grade 3/4 AEs [7]: 49% | Maximum-tolerated dose (MTD) ([7]; oral): 750 mg once daily | IC50 (STK22D): 23 nM | Partial response, patients (ALK-rearranged NSCLC [8]; ALKi-naive NSCLC patients): two of four | Duration of response to ceritinib (ALK-rearranged NSCLC [8]; Patient No. 2002, 300 mg once daily): […] | Duration of response to ceritinib (ALK-rearranged NSCLC [8]; Patient No. 3008, 750 mg once daily): […] | Partial response, patients (ALK-rearranged NSCLC [8]; alectinib-pretreated NSCLC patients): two of four | Partial response, patients (ALK-rearranged NSCLC [8]; crizotinib-pretreated NSCLC patients): five of nine | PR among patients previously treated with ALK inhibitors (ALK-rearranged NSCLC [8]; eight of 15 NSCLC patients): 53% | Patients with a reduction in the size of target lesions (ALK-rearranged NSCLC [8]; of the 16 evaluable NSCLC patients): 15 patients | Disease control rate (ALK-rearranged NSCLC [8]; patients with NSCLC across all dose groups, 13 of 19): 68% | Dose-limiting toxicity ([9]; 600 mg once daily): grade 3 lipase increase | Dose-limiting toxicity ([9]; 750 mg once daily): grade 3 drug-induced liver injury | Posterior probability of DLT rate being in the excessive toxicity interval (≥33% to ≤100%) ([9]; 750-mg once-daily dose, BLRM): 7.3% | Maximum-tolerated dose (MTD) ([9]; Japanese patients with ALK-rearranged tumors, oral): 750 mg once daily | Adverse event: diarrhea ([9]; all patients, 300 to 750 mg): 75% | Adverse event: nausea ([9]; all patients, 300 to 750 mg): 95% | Adverse event: vomiting ([9]; all patients, 300 to 750 mg): 75% | Patients with at least one dose interruption due to AEs ([9]; all patients, 11 patients): 55% | Patients with at least one dose reduction due to AEs ([9]; all patients, nine patients): 45% | Patients reporting grade 3/4 AEs ([9]; all patients, sixteen patients): 80% | Patients reporting grade 3/4 AEs suspected to be drug related ([9]; all patients, ten patients): 50% | Grade 3/4 increased ALT suspected to be drug related ([9]; all patients, two patients): 10% | Patients in whom AEs led to discontinuation ([9]; all patients, two patients): 10% | Antitumor activity in xenograft models [10]: marked antitumor activity | Duration of confirmed partial response [11]: […]

C[C@@H](Oc1cc(-c2cnn(C3CCNCC3)c2)cnc1N)c1c(Cl)ccc(F)c1Cl [Crizotinib]
Gastrointestinal AEs (including nausea, diarrhea, and vomiting) [12]: 39–56%
